Values after ≈ are worked out from the molar mass of the structure shown.
Key:
Type in all cases: functional
[1] = system: Candida parapsilosis; assay: Antifungal activity against Candida parapsilosis ATCC 22019 by CLSI M27-A2 microdilution method; conditions: Lodderomyces parapsilosis
[2] = system: Candida parapsilosis; assay: Antifungal activity against Candida parapsilosis ATCC 22019 by WIDERYST method; conditions: Lodderomyces parapsilosis
In short: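 Commercial 96-well panels with lyophilized drugs, the strain serving as a quality control. Ranges: FLC and 5FC 128–0.06 µg/ml; AMB, ITC, VRC and KTC 8–0.004 µg/ml. Inoculum 1 x 10^5 to 5 x 10^5 CFU/ml, 35°C, 24 h, no CO2, plus 24 h if no growth. Video-image read; MIC is 90% (AMB) or 50% (others) growth reduction versus the positive control.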

[3] = system: Pichia kudriavzevii; assay: Antifungal activity against Candida krusei ATCC 6258 by AFST-EUCAST method
In short: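 AFST-EUCAST microdilution standard for fermentative yeasts (document 7.1). The medium was RPMI 1640 with 2% glucose in flat-bottomed plates, and the inoculum was 10^5 CFU/ml. Endpoints were read spectrophotometrically at 24 and 48 h. The MIC was the lowest concentration giving ≥90% growth reduction versus the drug-free control for AMB, or a 50% OD reduction for 5FC and azoles. Run as a quality-control strain in each set.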

[4] = system: Pichia kudriavzevii; assay: Antifungal activity against Candida krusei ATCC 6258 by WIDERYST method
[5] = system: Pichia kudriavzevii; assay: Antifungal activity against Candida krusei ATCC 6258 by CLSI M27-A2 microdilution method
[6] = system: Candida parapsilosis; assay: Antifungal activity against Candida parapsilosis ATCC 22019 by AFST-EUCAST method; conditions: Lodderomyces parapsilosis
In short: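 Microdilution per AFST-EUCAST 7.1, with the strain run as a quality control in each set. RPMI 1640 plus 2% glucose, inoculum 10^5 CFU/ml, flat-bottomed plates. Read spectrophotometrically at 24 and 48 h. MIC endpoint is the lowest concentration giving ≥90% growth reduction versus the drug-free control for AMB, and 50% OD reduction for 5FC and azoles.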

Structure (SMILES)	MIC [1]	MIC [2]	MIC [3]	MIC [4]	MIC [5]	MIC [6]
C[C@@H]1[C@H](O)[C@@H](C)/C=C/C=C/C=C/C=C/C=C/C=C/C=C/[C@H](O[C@@H]2O[C@H](C)[C@@H](O)[C@H](N)[C@@H]2O)C[C@@H]2O[C@](O)(C[C@@H](O)C[C@@H](O)[C@H](O)CC[C@@H](O)C[C@@H](O)CC(=O)O[C@H]1C)C[C@H](O)[C@H]2C(=O)O [AMPHOTERICIN B]	0.25 µg/mL (≈ 0.271 µM)	0.06 µg/mL (≈ 0.0649 µM)	0.12 µg/mL (≈ 0.13 µM)	0.12 µg/mL (≈ 0.13 µM)	0.5 µg/mL (≈ 0.541 µM)	0.12 µg/mL (≈ 0.13 µM)
OC(Cn1cncn1)(Cn1cncn1)c1ccc(F)cc1F [FLUCONAZOLE]	1 µg/mL (≈ 3.27 µM)	0.5 µg/mL (≈ 1.63 µM)	8 µg/mL (≈ 26.1 µM)	8 µg/mL (≈ 26.1 µM)	16 µg/mL (≈ 52.2 µM)	1 µg/mL (≈ 3.27 µM)
Nc1nc(=O)[nH]cc1F [FLUCYTOSINE]	0.12 µg/mL (≈ 0.93 µM)	0.06 µg/mL (≈ 0.465 µM)	1 µg/mL (≈ 7.75 µM)	2 µg/mL (≈ 15.5 µM)	4 µg/mL (≈ 31 µM)	0.12 µg/mL (≈ 0.93 µM)
CCC(C)n1ncn(-c2ccc(N3CCN(c4ccc(OCC5COC(Cn6cncn6)(c6ccc(Cl)cc6Cl)O5)cc4)CC3)cc2)c1=O (stereo unspecified) [ITRACONAZOLE]	0.12 µg/mL (≈ 0.17 µM)	0.03 µg/mL (≈ 0.0425 µM)	0.06 µg/mL (≈ 0.085 µM)	0.06 µg/mL (≈ 0.085 µM)	0.12 µg/mL (≈ 0.17 µM)	0.03 µg/mL (≈ 0.0425 µM)
CC(=O)N1CCN(c2ccc(OCC3COC(Cn4ccnc4)(c4ccc(Cl)cc4Cl)O3)cc2)CC1 (stereo unspecified) [KETOCONAZOLE]	0.03 µg/mL (≈ 0.0565 µM)	0.01 µg/mL (≈ 0.0188 µM)	0.06 µg/mL (≈ 0.113 µM)	0.12 µg/mL (≈ 0.226 µM)	0.12 µg/mL (≈ 0.226 µM)	0.01 µg/mL (≈ 0.0188 µM)
C[C@@H](c1ncncc1F)[C@](O)(Cn1cncn1)c1ccc(F)cc1F [VORICONAZOLE]	0.03 µg/mL (≈ 0.0859 µM)	0.01 µg/mL (≈ 0.0286 µM)	0.06 µg/mL (≈ 0.172 µM)	0.06 µg/mL (≈ 0.172 µM)	0.06 µg/mL (≈ 0.172 µM)	0.03 µg/mL (≈ 0.0859 µM)

— ChEMBL document CHEMBL1255276, “Reliability of the WIDERYST susceptibility testing system for detection of in vitro antifungal resistance in yeasts” (2008)
